KCNQ1 pot = potentiators or activators of human KCNQ1 potassium channel | B-score at 10 µM | CHO-K1 KCNQ1, thallium flux FluxOR fluorescence; hits give high values | 310,000 compounds, 0.35% hits;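 active means fluorescence ratio B-score, a plate-corrected score, at least three library SD, with initial intensity B-score within 5 SD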
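Schedule – 37 °C overnight plating, 90-min dark dye load, 20-min compound pretreatment · System – stable KCNQ1 CHO-K1 line · Probe or stimulus – thallium- and potassium-containing depolarizing buffer · Measured by – kinetic FluxOR fluorescence, 10 s baseline plus 110 s post-stimulus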
KCNQ1 block = inhibitors of human KCNQ1 potassium channel. P51787. CHO-K1 KCNQ1, FluxOR thallium flux fluorescence; hits give high values. B-score at 10 µM. 310,000 compounds, 1.3% hits. AID 2642;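 active means compounds whose thallium flux B-score, printed positive for inhibition, exceeds three library SD while starting fluorescence stays within three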;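 further: channel opened by potassium depolarization with thallium stimulus after 20 min compound exposure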
KCNK9 inh = human KCNK9 channel inhibition; Q9NPC2; HEK293 KCNK9, FluxOR thallium flux fluorescence; hits give low values; B-score at 10 µM; 310,000 compounds, 1.2% hits;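 active means ratio B-score over 3 SD below the library mean, with starting fluorescence within 5 SD of its mean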;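 further: negative B-score means less thallium flux so channel inhibition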
hERG rescue = shields human hERG channel from block by proarrhythmic agents; Q12809; CHO-hERG, FluxOR thallium flux, dofetilide IC70 present; activation (rescue from dofetilide block), less the hit threshold, % at 10 µM; 310,000 compounds, 0.51% hits;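 active means activation above the mean of controls blocked by dofetilide plus 5 SD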;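 further: thallium influx through hERG after potassium depolarization seen as dye fluorescence rise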
Target sequence (Q12809 whole entry, looked up): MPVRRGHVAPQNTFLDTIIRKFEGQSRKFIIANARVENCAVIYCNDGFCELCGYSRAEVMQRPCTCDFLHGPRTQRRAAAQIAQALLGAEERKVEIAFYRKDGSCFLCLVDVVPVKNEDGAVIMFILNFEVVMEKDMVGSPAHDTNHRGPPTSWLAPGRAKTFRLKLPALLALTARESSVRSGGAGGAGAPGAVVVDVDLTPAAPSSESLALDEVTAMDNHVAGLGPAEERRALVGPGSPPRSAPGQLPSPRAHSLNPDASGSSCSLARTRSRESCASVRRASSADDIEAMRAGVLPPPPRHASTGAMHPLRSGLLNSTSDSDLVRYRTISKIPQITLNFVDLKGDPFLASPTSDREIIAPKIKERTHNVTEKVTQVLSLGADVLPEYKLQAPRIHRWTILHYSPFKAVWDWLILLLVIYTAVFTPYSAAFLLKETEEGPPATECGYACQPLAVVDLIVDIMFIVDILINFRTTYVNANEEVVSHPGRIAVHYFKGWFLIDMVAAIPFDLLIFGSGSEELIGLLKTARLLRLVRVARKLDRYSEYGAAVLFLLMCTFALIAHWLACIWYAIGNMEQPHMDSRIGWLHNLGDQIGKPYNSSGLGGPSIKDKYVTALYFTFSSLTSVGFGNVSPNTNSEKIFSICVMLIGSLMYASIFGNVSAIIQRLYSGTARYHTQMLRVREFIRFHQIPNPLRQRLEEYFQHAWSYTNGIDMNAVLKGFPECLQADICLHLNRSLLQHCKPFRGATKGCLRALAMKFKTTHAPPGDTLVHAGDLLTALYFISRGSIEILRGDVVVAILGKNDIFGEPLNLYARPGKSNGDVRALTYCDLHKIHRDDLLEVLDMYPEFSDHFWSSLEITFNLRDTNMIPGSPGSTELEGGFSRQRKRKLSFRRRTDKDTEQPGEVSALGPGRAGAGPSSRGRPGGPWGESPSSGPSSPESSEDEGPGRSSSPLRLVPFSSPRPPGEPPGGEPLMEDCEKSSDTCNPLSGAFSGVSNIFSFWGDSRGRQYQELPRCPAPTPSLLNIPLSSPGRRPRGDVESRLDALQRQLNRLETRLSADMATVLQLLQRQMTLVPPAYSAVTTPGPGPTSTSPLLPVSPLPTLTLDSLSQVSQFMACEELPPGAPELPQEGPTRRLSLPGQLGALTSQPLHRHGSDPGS
Kir21 block = Kir2.1 (mouse) channel inhibition; HEK293-Kir2.1, FluxOR thallium flux fluorescence; hits give low values; B-score at 10 µM; P35561; 310,000 compounds, 0.85% hits;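 active means fluorescence ratio B-score at or below minus 3 SD of library scores, with starting-brightness B-score within 2 SD, cut at about -4.2 in these data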;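 further: channel flux triggered by added potassium and thallium sulfate stimulus; B-score of peak minus minimum fluorescence over baseline after thallium stimulus; more negative B-score means stronger Kir2.1 block with less thallium influx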
KCNK3 block = human KCNK3 channel inhibition, primary screen. CHO-KCNK3 thallium flux, FluxOR fluorescence; hits give low values. 340,000 compounds, 0.84% hits. B-score at 10 µM. O14649;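 active means B-score under library mean minus 4 SD, starting fluorescence ratio at most library mean plus 5 SD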;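 further: more negative B-score means stronger inhibition of thallium flux through KCNK3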
KCNK9 inh conf = confirmation of human KCNK9 potassium channel inhibitors; shares compounds with KCNK9 inh; HEK293 KCNK9 cells, FluxOR thallium flux fluorescence; inhibition, % at 10 µM; 4,900 compounds, 43% hits; AID 492992;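 active means thallium signal inhibited by more than 5 SD of the compound-free buffer control wells, on both duplicate plates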;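 further: 0% = assay buffer control wells without compound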
Kir2-1 spec = selectivity of KCNK9 modulators against mouse Kir2.1; shares compounds with KCNK9 inh; Kir2.1 cells, FluxOR thallium flux fluorescence; inhibition, % at 10 µM; 4,900 compounds, 4% hits;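 active means thallium signal drop more than 5 SD beyond the mean of the no-compound control wells, seen in both duplicate plates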;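 further: signal is fluorescence rise after thallium addition divided by baseline fluorescence; plate controls were assay buffer only for no effect and full block by chlorpromazine control for full effect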
KCNK9 uninduced = non-induced cell nonspecific activity of KCNK9 modulators; inhibition, % at 10 µM; 4,900 compounds, 40% hits; AID 492997; non-induced KCNK9-HEK293, FluxOR thallium flux; shares compounds with KCNK9 inh;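 active means thallium signal drop beyond 5 SD of the untreated control mean, on both duplicate plates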;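 further: plate controls were buffer only IC0 wells for no effect and SID17386958 at its maximal inhibitory level for full effect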
Active calls of the source: *; i = inactive; . = not tested or not shown. Shown are actives, neighbours in structure and some others; about 3.8% of the full set was active somewhere.

SMILES	KCNQ1 pot	KCNQ1 block	KCNK9 inh	hERG rescue	Kir21 block	KCNK3 block	KCNK9 inh conf	Kir2-1 spec	KCNK9 uninduced
CSc1ccc(Cl)c(C(=O)N(C)CC(=O)Nc2ccc(N3CCOCC3)cc2)c1	i	i	i	-8.9	-0.18	i	.	.	.
CCCCn1c(N)c(N(CCC(C)C)C(=O)CC2CCCC2)c(=O)[nH]c1=O	i	i	i	-2.2	0.91	i	.	.	.
COc1ccc(OC)c(NC(=S)N(CCc2c(C)[nH]c3ccccc23)Cc2cccs2)c1	i	i	-9.1*	-8.3	0	i	31.5%*	i	31.0%*
Cn1cc(SCC(=O)N2CCCc3ccccc32)c2ccccc21	i	i	i	-13.1	-6.81*	i	i	38.0%*	i
C=CCc1ccc(OCc2ccc(C(=O)OC)o2)c(OC)c1	i	i	i	-11.8	-1.36	i	.	.	.
Cc1cnc(C(=O)OCC(=O)NCc2cccc(Cl)c2)cn1	.	.	.	.	.	i	.	.	.
Brc1cc2c(cc1C1Nc3ccccc3C3C=CCC31)OCO2 (centres undefined)	i	i	-8.29*	-11.8	2.16	i	56.5%*	i	41.5%*
CC1CC(C)CN(c2nc3c(c(=O)n(C)c(=O)n3C)n2CCSc2nc3ccccc3o2)C1 (centres undefined)	.	.	.	.	.	i	.	.	.
COc1ccc(NC(=O)CN(C)CCOc2ccc(Cl)cc2)cc1OC	i	i	i	-3.9	-1.27	i	.	.	.
COc1cc(/C=C/C(=O)OCC(=O)N2CCC(C)CC2)ccc1O	i	i	i	-8.2	0.19	i	.	.	.
CN(CC(=O)NCc1ccccc1)Cc1ccc(Cl)cc1	i	i	i	-4.3	-1.4	i	.	.	.
NC(=O)COC(=O)c1c2c(nc3ccccc13)CCCCC2	i	i	i	-3.7	1.58	i	.	.	.
COc1ccc(C(=O)/C=C(\C)NCc2ccc3c(c2)OCO3)cc1	i	i	i	-6.9	-0.04	i	i	i	i
Cc1cc(C)n2c(Nc3ccc4c(c3)OCCO4)c(-c3ccccc3)nc2n1	i	i	-11.4*	-18.3	0.18	i	39.0%*	i	28.5%*
CN(C)C(CNc1ncnc2sc3c(c12)CCCC3)c1ccco1 (centres undefined)	i	i	i	-4.8	1.36	i	i	i	i
Cc1cccc(N2CCN(S(=O)(=O)c3ccc4c(c3)CCCN4C(=O)C3CCC3)CC2)c1C	i	i	i	-9.2	-0.84	i	i	i	i
CCOC(=O)C1CCCN(C(=O)c2cc(Nc3ccc(OC)c(OC)c3)nc3ccccc23)C1 (centres undefined)	i	i	i	-7.3	1.18	i	.	.	.
CC(C)(C)n1cnnc1Sc1ncccc1[N+](=O)[O-]	i	i	i	-5.1	2.11	i	.	.	.
Cc1sc(NC(=O)CN(C(=O)c2ccccc2F)C2CCCC2)c(C(N)=O)c1C	i	i	i	-4.8	1.35	i	.	.	.
OCCCc1nc2n(n1)C(c1ccccc1)C=C(c1ccc(F)cc1)N2 (centres undefined)	i	i	i	-16.0	-0.92	i	.	.	.
CC(C)NC(=O)[C@H](CSCc1ccccc1)N1Cc2ccccc2C1=O	i	i	i	-6.2	0.33	i	.	.	.
CSc1nc2ccccc2cc1/C=C(\C#N)c1cccc(C)c1	i	i	i	-7.4	1.84	i	.	.	.
